Only some compounds are listed: those with a hit (about 12% of all), similar ones and a draw of the others.
Lmaj promast: inhibitors of Leishmania major promastigote growth; Leishmania major promastigotes, resazurin fluorescence viability; inhibition, % at 10 µM; 200,000 compounds, 9% hits; in the data active = inhibition above about 50%;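 also: promastigotes grown with compound for 44 hours at 28 °C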
MT stabilizer: microtubule stabilizers in HeLa cells | HeLa tubulin immunostaining HCS, 24 h; share of cells brighter than vehicle mean+2SD | % tubulin-high responders, % at 10 µM | 200,000 compounds, 0.83% hits;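 active = plate Z-score above 3 for both tubulin-high and condensed-nucleus cell shares, with cell loss under 80%, at 10 µM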;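 also: anti alpha tubulin signal scored within the nucleus-defined area of each cell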
Autophagy mod: modulators of autophagy. 190,000 compounds, 0.98% hits. calls only at 10 µM (by protocol). MEF GFP-LC3 puncta imaging; test concentration mostly 10 µM;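 active = percentage of spot-positive cells more than 3 SD above its plate mean, without a fluorescence outlier flag or 80% toxicity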;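 also: spot-positive cell cutoff set from DMSO-treated cells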
Dynein transport: blocks dynein driven cargo transport along microtubules | 3617.4 mouse cells, GR-EGFP nuclear translocation imaging; test concentration mostly 20 µM; stimulated with dexamethasone, 1 µM; hits give low values | z-score, hits read low | 220,000 compounds, 0.47% hits;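 active = plate z-score of nuclear minus cytoplasmic receptor signal below a set negative limit, without overly bright fluorescence or cell loss, cut at about -3.5 in these data, passing the limit was not always enough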;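 also: z-score of nuclear minus cytoplasmic ring GR-EGFP intensity difference per well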
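Schedule: 48 h induction, then 1 h compound, then 30 min agonist, 37 °C. Buffer or medium: tetracycline-free induction medium containing charcoal-stripped FBS. Reagent: 1.0 µM final dexamethasone stimulus. Evaluation: nuclear versus cytoplasmic GR-EGFP signal, averaged per well. Signal: high-content fluorescence imaging after fixation.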
CHOP inhibitor: inhibitors of CHOP induction in ER stress response | CHO-K1 CHOP-promoter luciferase, tunicamycin-induced, 15-18 h | 220,000 compounds, 3.8% hits | inhibition, % at 10 µM | AID 2732;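 active = compounds that reduced the stress-induced luciferase reporter signal by more than about 70% of percent inhibition, limit read from the data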;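 also: 0% = tunicamycin plus vehicle and 100% = wells without tunicamycin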
b-catenin transl: beta-catenin nuclear translocation modulation | HeLa beta-catenin nuclear translocation, immunofluorescence imaging | nuclear translocation activity, % at 5 µM | 190,000 compounds, 0.3% hits;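 active = nuclear translocation activity above 50% at 5 µM, with a well cell count of 50 or more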;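 also: per-cell ratio of nuclear to cytoplasmic median beta-catenin stain intensity; plate controls were DMSO negative control for no effect and GSK-3 inhibitor IX positive control for full effect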
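Test system: human HeLa cell line; Doses: 5 µM primary, 0.02–20 µM confirmation; Incubation: 24 h compound exposure, 37°C; Detection: beta-catenin immunofluorescence imaging with DAPI; Read-out: beta-catenin nuclear/cytoplasmic ratio, % activation.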
Active calls of the source: *; i = inactive; nt = not tested or not shown; + = active, no number.

SMILES	Lmaj promast	MT stabilizer	Autophagy mod	Dynein transport	CHOP inhibitor	b-catenin transl
COc1ccc(CN2CCN(Cc3csc(C(C)=O)c3)CC2CCO)c(C)c1C (stereo unspecified)	86.3*	4.1	i	0.0775	24.8	-1.3
CC(C)(C)c1cc(NC(=O)CCSc2nnc3ccccn23)cc(C(C)(C)C)c1	7.3	4.5	i	0.921	88.4*	nt
Cc1ccc2nc3sc(C(=O)N4CCCc5ccccc54)c(N)c3cc2c1	28.7	28.1*	i	-0.621	-9.8	0.0
COc1ccccc1/C=C/C(=O)Nc1cccc(S(=O)(=O)NC2=NCCCCC2)c1	11.0	3.1	i	0.915	29.7	-3.8
CC1CCN(CCCCOc2ccccc2[N+](=O)[O-])CC1	89.5*	1.7	i	-0.439	-0.4	-1.3
Cc1nn(C(C)C(=O)NNC(=S)Nc2ccc(F)cc2)c(C)c1[N+](=O)[O-] (stereo unspecified)	-3.8	1.2	i	-1.02	18.2	nt
c1ccc(-n2ncc3c(NCCCN4CCOCC4)ncnc32)cc1	-3.8	2.1	i	-0.559	-5.2	1.0
O=C1CCCc2[nH]nc(-c3cccnc3)c21	1.2	1.3	i	0.154	43.7	0.4
CCOc1ccc(NC(=O)Nc2cccc(C(=O)O)c2)cc1	-9.4	2.2	i	0.638	93.2*	-2.4
O=c1ccc2cc(S(=O)(=O)N3CCN(c4cc(Cl)ccc4Cl)CC3)ccc2o1	0.0	1.3	i	-0.236	70.5*	nt
COc1ccc(C(=O)NC(NC(=S)Nc2ccc(S(N)(=O)=O)cc2)C(Cl)(Cl)Cl)cc1 (stereo unspecified)	-12.6	2.4	i	0.323	5.9	-1.4
O=C(O)Cc1csc(-c2cccc(F)c2)n1	2.7	2.7	i	0.233	3.1	-1.3
O=C(CNCC1CCCCC1)Nc1ccccc1N1CCCCC1	7.2	2.1	i	0.0989	78.7*	-0.3
CC1=CC2=NC(=O)/C(=C\c3ccc(-c4ccc(Cl)cc4)o3)C(=N)N2O1	5.5	5.2	+	2.38	93.0*	3.1
Cc1ccc(/C(N)=N/OC(=O)N2c3ccccc3Sc3ccccc32)cc1	99.5*	3.9	i	1.17	nt	nt
Cc1ccc(NC(=S)N(Cc2cccs2)Cc2cc3cc(C)ccc3[nH]c2=O)cc1	79.1*	1.4	i	-0.282	-0.9	-0.3
COc1ccc(C(O)C(CN2CCOCC2)c2ccccc2)cc1 (stereo unspecified)	89.0*	5.4	i	-0.309	7.6	-0.8
CCOc1cc(CNCc2ccccn2)cc(Cl)c1OCC	2.4	1.3	i	-0.845	14.0	1.4
O=C(Oc1nsnc1N1CCOCC1)c1ccccc1	-3.6	2.1	i	-0.857	59.3	nt
O=c1oc2ccccc2nc1/C=C(\O)c1ccc(Br)cc1	nt	nt	nt	0.11	41.1	1.6
COc1ccccc1-c1c(C#N)c(N)nc2c1CCc1ccccc1-2	86.8*	25.7	i	0.288	26.4	nt
COc1ccc2nc(SCC(=O)Nc3ccccc3)[nH]c2c1	2.0	3.0	i	-0.675	9.2	nt
CCCNC(=O)C/C(C)=N/NC(=O)COc1ccc(C)cc1Br	35.6	4.3	i	0.645	8.7	4.6
CC(=O)Nc1ccc(S(=O)(=O)N2CCN(C(C)CCc3ccccc3)CC2)cc1 (stereo unspecified)	85.5*	1.3	i	-0.872	30.6	1.3
Clc1cccc(CSC2=NCCCN2)c1	60.0*	3.7	i	-0.099	3.4	-2.4
SMILES	Lmaj promast	MT stabilizer	Autophagy mod	Dynein transport	CHOP inhibitor	b-catenin transl
COc1ccc(NC(=O)CN(c2cc(C)cc(C)c2)S(=O)(=O)c2c(C)noc2C)cc1	-1.6	3.9	+	1.42	66.0	-6.5
CCOC(=O)c1c(C)n(C)c2ccc(OCC(O)CN3CCCCCC3)cc12 (stereo unspecified)	97.7*	6.4	i	-0.445	36.8	nt
CC(=O)c1nc2ccccc2n1S(=O)(=O)c1ccc(Cl)cc1	-3.5	4.9	i	3.08	-14.1	-0.2
Cc1cccc(NC(=O)C2CCN(S(=O)(=O)c3c(C)noc3/C=C/c3ccco3)CC2)n1	98.7*	3.7	i	0.68	59.7	-4.1
CCOc1cc(C=C2C(=O)c3ccccc3C2=O)ccc1OCC(=O)Nc1ccc(C)cc1	0.7	3.2	i	0.168	6.1	0.4
O=C(CCN1C(=O)S/C(=C\c2cccs2)C1=O)NC1=NCCS1	27.7	3.2	i	-1.13	9.0	nt
CCc1cc(OCCOCCN(C)C)ccc1Cl	97.9*	3.8	i	1.85	33.9	-2.9
Cc1cc(C(=O)CSc2nnnn2C)c(C)n1-c1cccc(F)c1	7.1	3.3	i	-1.07	-10.2	-3.0
CCOC(=O)C1=C(C)N(C)C(C)=C(C(=O)OCC)C1c1ccc(Cl)cc1	17.6	3.6	i	0.575	79.6*	2.3
COc1ccc(NCC(=O)Nc2ccccc2C#N)cc1Cl	86.5*	1.4	i	0.243	3.9	-4.6
O=C(CCC(=O)N(CC(=O)NC1CCCCC1)CC1CCCO1)Nc1nccs1 (stereo unspecified)	-2.2	2.5	i	-0.471	-11.1	-1.0
CNC(=S)N=Nc1c(O)[nH]c2ccccc12	5.8	3.6	i	1.17	-10.2	-0.5
c1ccc(-n2cc(CN3CCCC(CN4CCCC4)C3)c(-c3ccc4c(c3)OCO4)n2)cc1 (stereo unspecified)	100.2*	2.6	i	-0.359	-6.5	-0.3
Cc1nn(-c2ccccc2)c(C)c1NC(=O)Cc1cccs1	-3.2	1.9	i	-0.184	9.8	-1.5
O=C(CCc1nc2ccccc2n1-c1ccccc1)NCCO	55.7*	2.8	i	2.1	-16.8	-0.3
O=c1[nH]c(SCc2cccc(Cl)c2)nc2c1CCCC2	-9.8	1.1	i	0.0212	59.5	-2.2
CCCCCCCCCCn1c2c(c(=N)c3c1CCC3)CCC2	100.5*	74.2	i	9.02	103.8*	3.2
NS(=O)(=O)c1ccc(CCNCc2cc(Br)ccc2OCc2ccccc2)cc1	55.3*	2.6	i	-1.14	39.9	-4.9
O=C(CN(Cc1ccccc1)S(=O)(=O)c1ccc2c(c1)OCCO2)N/N=C/c1cccc(Br)c1	80.2*	2.1	i	0.0827	51.2	13.1

Source: PubChem BioAssay
